Experimental data published in ChEMBL document CHEMBL4689842, “EUbOPEN Chemogenomics Library wave 1” (2021).

Test system: Fibroblast
Assay: Multiplex assay against human fibroblast
Assay type: toxicity, cell-based
Method in brief: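 Live cells were stained at seeding with Hoechst33342, BioTracker Green Microtubule Cytoskeleton Dye, MitoTracker Red and Annexin V Alexa Fluor 680, then imaged on a CQ1 microscope at 37°C and 5% CO2 after compound addition. CellPathfinder machine-learning gating split cells into Hoechst high-intensity objects or normal cells. Normal cells were split into healthy, pyknosed or fragmented nuclei, and pyknosed cells into mitotic or apoptotic. Tubulin, mitochondrial-mass and membrane-permeability phenotypes are per cents of healthy-nucleus cells.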

[1] = 12 h, 1 µM, compound concentration 1 uM, replicate 1
[2] = 12 h, 1 µM, compound concentration 1 uM, replicate 2
[3] = 12 h, 10 µM, compound concentration 10 uM, replicate 1
[4] = 12 h, 10 µM, compound concentration 10 uM, replicate 2
[5] = 24 h, 1 µM, compound concentration 1 uM, replicate 1
[6] = 24 h, 1 µM, compound concentration 1 uM, replicate 2
[7] = 24 h, 10 µM, compound concentration 10 uM, replicate 1
[8] = 24 h, 10 µM, compound concentration 10 uM, replicate 2
[9] = 48 h, 1 µM, compound concentration 1 uM, replicate 1
[10] = 48 h, 1 µM, compound concentration 1 uM, replicate 2
[11] = 48 h, 10 µM, compound concentration 10 uM, replicate 1
[12] = 48 h, 10 µM, compound concentration 10 uM, replicate 2

CN(C)C(=O)C(CCN1CCC(O)(c2ccc(Cl)cc2)CC1)(c1ccccc1)c1ccccc1.Cl [LOPERAMIDE HYDROCHLORIDE]
Population Apoptotic (%) [1]: 54% | Population Fragmented Nuclei (%) [1]: 26% | Population Healthy Nuclei (%) [1]: 42% | Population Hoechst High Intensity Objects (%) [1]: 12% | Population Membrane Permeable-Phenotype (%) [1]: 19% | Population Mitochondria Different-Phenotype (%) [1]: 19% | Population Mitotic Cells (%) [1]: 45% | Population Normal (%) [1]: 87% | Population Pyknosed Nuclei (%) [1]: 31% | Population Tubulin-Different-Phenotype (%) [1]: 54% | Total Cell Count [1]: 155 | Population Apoptotic (%) [2]: 25% | Population Fragmented Nuclei (%) [2]: 5% | Population Healthy Nuclei (%) [2]: 88% | Population Hoechst High Intensity Objects (%) [2]: 7% | Population Membrane Permeable-Phenotype (%) [2]: 11% | Population Mitochondria Different-Phenotype (%) [2]: 90% | Population Mitotic Cells (%) [2]: 75% | Population Normal (%) [2]: 92% | Population Pyknosed Nuclei (%) [2]: 6% | Population Tubulin-Different-Phenotype (%) [2]: 65% | Total Cell Count [2]: 55 | Population Apoptotic (%) [3]: 64% | Population Fragmented Nuclei (%) [3]: 23% | Population Healthy Nuclei (%) [3]: 29% | Population Hoechst High Intensity Objects (%) [3]: 12% | Population Membrane Permeable-Phenotype (%) [3]: 0% | Population Mitochondria Different-Phenotype (%) [3]: 87% | Population Mitotic Cells (%) [3]: 35% | Population Normal (%) [3]: 87% | Population Pyknosed Nuclei (%) [3]: 46% | Population Tubulin-Different-Phenotype (%) [3]: 92% | Total Cell Count [3]: 158 | Population Apoptotic (%) [4]: 82% | Population Fragmented Nuclei (%) [4]: 8% | Population Healthy Nuclei (%) [4]: 48% | Population Hoechst High Intensity Objects (%) [4]: 6% | Population Membrane Permeable-Phenotype (%) [4]: 94% | Population Mitochondria Different-Phenotype (%) [4]: 100% | Population Mitotic Cells (%) [4]: 17% | Population Normal (%) [4]: 93% | Population Pyknosed Nuclei (%) [4]: 43% | Population Tubulin-Different-Phenotype (%) [4]: 100% | Total Cell Count [4]: 64 | Population Apoptotic (%) [5]: 45% | Population Fragmented Nuclei (%) [5]: 22% | Population Healthy Nuclei (%) [5]: 52% | Population Hoechst High Intensity Objects (%) [5]: 12% | Population Membrane Permeable-Phenotype (%) [5]: 19% | Population Mitochondria Different-Phenotype (%) [5]: 20% | Population Mitotic Cells (%) [5]: 54% | Population Normal (%) [5]: 87% | Population Pyknosed Nuclei (%) [5]: 25% | Population Tubulin-Different-Phenotype (%) [5]: 55% | Total Cell Count [5]: 157 | Population Apoptotic (%) [6]: 53% | Population Fragmented Nuclei (%) [6]: 5% | Population Healthy Nuclei (%) [6]: 71% | Population Hoechst High Intensity Objects (%) [6]: 4% | Population Membrane Permeable-Phenotype (%) [6]: 16% | Population Mitochondria Different-Phenotype (%) [6]: 89% | Population Mitotic Cells (%) [6]: 46% | Population Normal (%) [6]: 95% | Population Pyknosed Nuclei (%) [6]: 22% | Population Tubulin-Different-Phenotype (%) [6]: 62% | Total Cell Count [6]: 68 | Population Apoptotic (%) [7]: 82% | Population Fragmented Nuclei (%) [7]: 26% | Population Healthy Nuclei (%) [7]: 33% | Population Hoechst High Intensity Objects (%) [7]: 24% | Population Membrane Permeable-Phenotype (%) [7]: 7% | Population Mitochondria Different-Phenotype (%) [7]: 77% | Population Mitotic Cells (%) [7]: 17% | Population Normal (%) [7]: 75% | Population Pyknosed Nuclei (%) [7]: 39% | Population Tubulin-Different-Phenotype (%) [7]: 92% | Total Cell Count [7]: 156 | Population Apoptotic (%) [8]: 98% | Population Fragmented Nuclei (%) [8]: 10% | Population Healthy Nuclei (%) [8]: 26% | Population Hoechst High Intensity Objects (%) [8]: 10% | Population Membrane Permeable-Phenotype (%) [8]: 86% | Population Mitochondria Different-Phenotype (%) [8]: 95% | Population Mitotic Cells (%) [8]: 1% | Population Normal (%) [8]: 89% | Population Pyknosed Nuclei (%) [8]: 62% | Population Tubulin-Different-Phenotype (%) [8]: 95% | Total Cell Count [8]: 70 | Population Apoptotic (%) [9]: 67% | Population Fragmented Nuclei (%) [9]: 29% | Population Healthy Nuclei (%) [9]: 46% | Population Hoechst High Intensity Objects (%) [9]: 14% | Population Membrane Permeable-Phenotype (%) [9]: 8% | Population Mitochondria Different-Phenotype (%) [9]: 9% | Population Mitotic Cells (%) [9]: 32% | Population Normal (%) [9]: 85% | Population Pyknosed Nuclei (%) [9]: 23% | Population Tubulin-Different-Phenotype (%) [9]: 56% | Total Cell Count [9]: 155 | Population Apoptotic (%) [10]: 75% | Population Fragmented Nuclei (%) [10]: 34% | Population Healthy Nuclei (%) [10]: 62% | Population Hoechst High Intensity Objects (%) [10]: 12% | Population Membrane Permeable-Phenotype (%) [10]: 12% | Population Mitochondria Different-Phenotype (%) [10]: 8% | Population Mitotic Cells (%) [10]: 25% | Population Normal (%) [10]: 87% | Population Pyknosed Nuclei (%) [10]: 3% | Population Tubulin-Different-Phenotype (%) [10]: 70% | Total Cell Count [10]: 137 | Population Apoptotic (%) [11]: 86% | Population Fragmented Nuclei (%) [11]: 36% | Population Healthy Nuclei (%) [11]: 38% | Population Hoechst High Intensity Objects (%) [11]: 36% | Population Membrane Permeable-Phenotype (%) [11]: 2% | Population Mitochondria Different-Phenotype (%) [11]: 70% | Population Mitotic Cells (%) [11]: 13% | Population Normal (%) [11]: 63% | Population Pyknosed Nuclei (%) [11]: 25% | Population Tubulin-Different-Phenotype (%) [11]: 70% | Total Cell Count [11]: 139 | Population Apoptotic (%) [12]: 90% | Population Fragmented Nuclei (%) [12]: 37% | Population Healthy Nuclei (%) [12]: 52% | Population Hoechst High Intensity Objects (%) [12]: 45% | Population Membrane Permeable-Phenotype (%) [12]: 0% | Population Mitochondria Different-Phenotype (%) [12]: 85% | Population Mitotic Cells (%) [12]: 9% | Population Normal (%) [12]: 54% | Population Pyknosed Nuclei (%) [12]: 9% | Population Tubulin-Different-Phenotype (%) [12]: 88% | Total Cell Count [12]: 214
